Compound activity as filed in PubChem BioAssay.
Only some compounds are listed: those with a hit (about 3.4% of all), similar ones and a draw of the others.
MEKK2 WT-MEK5 – raises or lowers MEK5 binding to wildtype human MEKK2 PB1 domain; Q9Y2U5; bead flow cytometry, Alexa488-MEK5 binding to MEKK2 WT; actives lie on both sides; binding response (% of control), % at 10 µM; hit rate 1.1% among 290,000; AID 1531; in the data active means binding response below about 67% or above about 130%
MEKK2mut PB1 HTS – signal of MEK5 binding to mutant human MEKK2 PB1 domain; AID 1530; percent response, % at 10 µM; bead flow cytometry, Alexa488-MEK5 binding to MEKK2 mutant; hit rate 0.35% among 290,000; in the data active means percent response above about 24%, passing the limit was not always enough
VIM-2 inh – inhibitors of Pseudomonas aeruginosa VIM-2 metallo-beta-lactamase; purified VIM-2, nitrocefin hydrolysis, epi-absorbance fluorescence; inhibition, % at 5.6 µM; hit rate 0.89% among 290,000;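 active means inhibition above the mean of all tested compounds plus 3 SD, cutoff set per screening run, cut at about 7.5% in these data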;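 further: red hydrolysis product quenches plate fluorescence so inhibitors raise well fluorescence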
IMP-1 inh – blocks Pseudomonas aeruginosa IMP-1 metallo-beta-lactamase; inhibition, % at 5.6 µM; AID 1556; purified IMP-1, nitrocefin hydrolysis, epi-absorbance fluorescence; hit rate 0.45% among 290,000;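 active means inhibition above the mean plus 3 SD of all compounds in the same screening run, cut at about 4.5% in these data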
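System: purified recombinant IMP-1 beta-lactamase. Medium: Zinc- and detergent-supplemented HEPES buffer, pH 7.1. Compound: one 5.6 µM dose […]. Schedule: 15 min preincubation plus 25 min reaction at 25 °C. Technique: Epi-absorbance fluorescence, 480 nm excitation, 530 nm emission.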
MEKK3 PB1 HTS – MEKK3-MEK5 PB1 interaction, increase or decrease; Q99759; bead-based flow cytometry, Alexa488-MEK5 binding to MEKK3; actives lie on both sides; 0 = blocked by unlabeled MEK5, 100 = vehicle; binding response (% of control), % at 10 µM; hit rate 1.4% among 290,000; AID 1529;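 active means binding response more than 3 SD above or below the average of its plate-row segment, actives on both sides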;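 further: Alexa488 bead fluorescence after subtracting the streptavidin-only scavenger bead signal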
Target sequence (Q99759 whole entry, looked up): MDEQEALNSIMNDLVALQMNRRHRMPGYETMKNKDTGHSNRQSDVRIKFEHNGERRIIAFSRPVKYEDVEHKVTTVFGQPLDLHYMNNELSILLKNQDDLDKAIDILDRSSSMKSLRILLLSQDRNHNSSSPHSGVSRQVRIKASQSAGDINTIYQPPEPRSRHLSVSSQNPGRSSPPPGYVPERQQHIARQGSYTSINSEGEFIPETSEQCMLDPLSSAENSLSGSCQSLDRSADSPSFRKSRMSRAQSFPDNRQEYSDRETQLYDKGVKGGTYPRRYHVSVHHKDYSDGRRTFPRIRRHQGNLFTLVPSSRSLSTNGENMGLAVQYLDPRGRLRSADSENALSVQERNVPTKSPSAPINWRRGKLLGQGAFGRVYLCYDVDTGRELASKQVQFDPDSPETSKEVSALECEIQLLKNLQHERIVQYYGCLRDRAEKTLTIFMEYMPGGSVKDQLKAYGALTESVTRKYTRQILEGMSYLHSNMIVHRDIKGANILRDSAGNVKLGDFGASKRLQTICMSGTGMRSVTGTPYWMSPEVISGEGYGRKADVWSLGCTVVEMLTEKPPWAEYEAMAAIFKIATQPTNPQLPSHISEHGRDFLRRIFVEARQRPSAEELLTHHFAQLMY
MEKK2wt confirm – raises or lowers MEK5 binding to wildtype human MEKK2, retest | shares compounds with MEKK3 PB1 HTS | bead flow cytometry, Alexa488-MEK5 binding to MEKK2 WT; actives lie on both sides | binding response (% of control), % at 10 µM | hit rate 2.4% among 5,900 | AID 1892; in the data active means binding response below about 16% or above about 210%; inactive means in between
MEKK2mut confirm – signal of MEK5 binding to mutant human MEKK2, retest; hit rate 2% among 5,900; shares compounds with MEKK3 PB1 HTS; bead flow cytometry, Alexa488-MEK5 binding to MEKK2 mutant; percent response, % at 10 µM; in the data active means percent response mostly above about 71%, no sharp cut-off; inactive means mostly below about 38%;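 further: higher means compound restores mutant binding toward wildtype level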
MEKK3-MEK5 inh – MEKK3-MEK5 PB1 inhibition, single concentration confirmation. shares compounds with MEKK3 PB1 HTS. bead flow cytometry, Alexa488-MEK5 binding to MEKK3; stronger effect = lower value. binding response (% of control), % at 10 µM. hit rate 1.8% among 5,900;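 active means binding response below 72% of control, or above a set upper limit, though filed actives all read lower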
Large screens that a line does not name were inactive (follow-up assays come after a bar, where shown); [ ] = another dose, or the depositor's remark.

N#C/C(=C\c1ccc(N2CCOCC2)cc1)c1ccccc1	MEKK3 PB1 HTS 137 | MEKK2wt confirm inactive | MEKK2mut confirm inactive | MEKK3-MEK5 inh inactive
c1ccc(CNc2nc(N3CCN(Cc4ccccc4)CC3)nc3ccccc23)cc1	MEKK2 WT-MEK5 161.0 | MEKK2wt confirm inactive | MEKK2mut confirm inactive | MEKK3-MEK5 inh inactive
O=C(CCNC(=O)c1ccccc1)Nc1ccc(F)c(Cl)c1	MEKK3 PB1 HTS 138 | MEKK2wt confirm inactive | MEKK2mut confirm inactive | MEKK3-MEK5 inh inactive
CNc1nc(Cl)c(SC)c(NC2CCCCC2)n1	MEKK3 PB1 HTS 148 | MEKK2wt confirm inactive | MEKK2mut confirm inactive | MEKK3-MEK5 inh inactive
C=CCn1c(SCC(=O)Nc2ccc(OC)cc2)nc2c([nH]c3ccccc32)c1=O	none
Cc1ccc(NC(=O)CN2C(=O)/C(=C\c3cccs3)SC2=S)cc1	none
COc1ccc(OCC(=O)Nc2ccccc2OC)cc1	none
COc1cccc(C(=O)NC(=S)Nc2ccc([N+](=O)[O-])cc2C)c1	none
Cc1ccc2cc(/C=C3\N=C(c4ccccc4)OC3=O)c(N3CCOCC3)nc2c1	MEKK2 WT-MEK5 28.0[inhibitor], MEKK3 PB1 HTS 75.0[inhibitor] | MEKK2wt confirm inactive | MEKK2mut confirm inactive | MEKK3-MEK5 inh inactive
O=C(O)c1ccc(CSc2nnc(-c3ccc(Cl)cc3)o2)cc1	none
Cc1cc(Nc2cccc(Cl)c2)nc(-c2ccccc2O)n1	none
Cc1cccc(NC(=S)NCCc2c[nH]c3ccccc23)c1	MEKK3 PB1 HTS 128.0 | MEKK2wt confirm inactive | MEKK2mut confirm inactive | MEKK3-MEK5 inh inactive
CC1Cc2ccccc2N1C(=O)CO/N=C/c1ccccc1OC(F)F (configuration not stated)	MEKK3 PB1 HTS 10[inhibitor] | MEKK2wt confirm inactive | MEKK2mut confirm inactive | MEKK3-MEK5 inh inactive
CCc1nnc(NC(=O)CSc2nnc3c(C)cc4c(C)ccc(C)c4n23)s1	none
CCOC(=O)/C=C/c1nc(C(=O)OCC)c(C)c(=O)[nH]1	MEKK3 PB1 HTS 75.0[inhibitor] | MEKK2wt confirm inactive | MEKK2mut confirm inactive | MEKK3-MEK5 inh inactive
CCOC(=O)c1c(C)[nH]c2cc(Br)c(O)cc12	MEKK2 WT-MEK5 2.0[inhibitor], MEKK3 PB1 HTS 2.0[inhibitor] | MEKK2wt confirm inactive | MEKK2mut confirm inactive | MEKK3-MEK5 inh inactive
Clc1ccc(SCCn2ccnc2)cc1	MEKK3 PB1 HTS 70[inhibitor] | MEKK2wt confirm inactive | MEKK2mut confirm inactive | MEKK3-MEK5 inh inactive
COc1ccccc1NC(=O)C(=O)NNS(=O)(=O)c1ccc2ccccc2c1	MEKK3 PB1 HTS 131 | MEKK2wt confirm inactive | MEKK2mut confirm inactive | MEKK3-MEK5 inh inactive
O=S(=O)(c1ccc(C(F)(F)F)cc1)N1CCCN(c2ccc(C(F)(F)F)cn2)CC1	MEKK2 WT-MEK5 46[inhibitor], MEKK3 PB1 HTS 47[inhibitor] | MEKK2wt confirm inactive | MEKK2mut confirm inactive | MEKK3-MEK5 inh inactive
CCN(CC)CCCNc1ncnc2ccccc12	none
CCCCc1nnc(NC(=O)C2CC(=O)N(c3ccc4c(c3)OCCO4)C2)s1 (configuration not stated)	none
Cc1ccccc1NC(=O)CN1C(=O)S/C(=C\c2cccn2-c2cccc(C(=O)O)c2)C1=O	MEKK3 PB1 HTS 122.0 | MEKK2wt confirm inactive | MEKK2mut confirm inactive | MEKK3-MEK5 inh inactive
Cc1cccc(C)c1NC(=O)CN1C(=O)S/C(=C\c2cccn2-c2cccc(C(=O)O)c2)C1=O	none
COc1ccc(/C=C/c2cc(-c3ccc(C)cc3)o[n+]2C)cc1	MEKK2 WT-MEK5 155 | MEKK2wt confirm inactive | MEKK2mut confirm inactive | MEKK3-MEK5 inh inactive
O=C(Cc1c[nH]c2ccccc12)N1CCc2ccccc21	MEKK2 WT-MEK5 1.0[inhibitor], MEKK3 PB1 HTS 2.0[inhibitor] | MEKK2wt confirm inactive | MEKK2mut confirm inactive | MEKK3-MEK5 inh inactive
O=C(NC(=S)Nc1ccc(CN2CCCCC2)cc1)c1cccc(OCc2ccccc2)c1	MEKK2 WT-MEK5 220, MEKK2mut PB1 HTS 63 | MEKK2wt confirm inactive | MEKK2mut confirm inactive | MEKK3-MEK5 inh inactive
COc1ccc(C)cc1NC(=O)CSc1nc2ccccc2nc1N1CC(C)OC(C)C1 (configuration not stated)	none
COC(=O)C(=NNc1c(C)n(C)n(-c2ccccc2)c1=O)C(=O)OC	MEKK3 PB1 HTS 141 | MEKK2wt confirm inactive | MEKK2mut confirm inactive | MEKK3-MEK5 inh inactive
O=C(/C=C/c1ccccc1Cl)N(Cc1ccccc1)C1CCS(=O)(=O)C1 (configuration not stated)	MEKK3 PB1 HTS 138.0 | MEKK2wt confirm inactive | MEKK2mut confirm inactive | MEKK3-MEK5 inh inactive
CCN1CCN(CCCNC(=O)C2CCN(c3nnc(-n4cccc4)s3)CC2)CC1	none
C=CCn1c(SCc2nc3cc(C(=O)OC)ccc3c(=O)[nH]2)nc2sc(CC)cc2c1=O	none
CC(=O)Oc1ccc(-c2cccc(C(=O)NCCCO)c2)cc1	none
CC(C)(C)c1ccc(C(=O)N/N=C2\C3CN4CCN(C3)CC2(c2ccccc2)C4)cc1	MEKK3 PB1 HTS 132 | MEKK2wt confirm inactive | MEKK2mut confirm inactive | MEKK3-MEK5 inh inactive
CC(=O)NC(c1ccccc1)c1cc(Cl)c2cccnc2c1O (configuration not stated)	none
O=C(Nc1ccc(N2CCOCC2)nc1)c1ccc(C(F)(F)F)cc1	none
CC(C)(C)NC(=O)NC(=O)COC(=O)COc1ccc(Cl)cc1Cl	MEKK3 PB1 HTS 75[inhibitor] | MEKK2wt confirm inactive | MEKK2mut confirm inactive | MEKK3-MEK5 inh inactive
Nc1ccc(C(=O)N/N=C/c2cn(Cc3ccc(F)cc3)c3ccccc23)cc1	none
CCOc1ccccc1C1C(C(=O)Nc2ccccc2OC)=C(C)Nc2nnnn21 (configuration not stated)	MEKK2mut PB1 HTS 26 | MEKK2wt confirm inactive | MEKK2mut confirm inactive | MEKK3-MEK5 inh inactive
CSc1cnc2c(=O)[nH]c(=O)n(C)c2n1	none
CCOc1cc(NC(=O)c2ccco2)c(OCC)cc1NC(=O)Cc1ccc(OC)c(OC)c1	none
N=c1n(CCN2CCCCC2)c2ccccc2n1CC(=O)c1ccc(Cl)c(Cl)c1	MEKK2 WT-MEK5 173.0 | MEKK2wt confirm inactive | MEKK2mut confirm inactive | MEKK3-MEK5 inh inactive
COc1ccccc1/C=C/C(=O)N1CCc2cc(OC)c(OC)cc2C1C (configuration not stated)	none
